This note sets out measurements from ChEMBL document CHEMBL1140150, “Identification of a nonbasic, nitrile-containing cathepsin K inhibitor (MK-1256) that is efficacious in a monkey model of osteoporosis” (J Med Chem, 2008).

Data set [1] can be described thus: Selectivity for rabbit cathepsin K over human cathepsin B. In a few lines:
(§1)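 Counterscreens used human Cat B and Cat S. Selectivity is expressed against humanized rabbit Cat K.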

The subject of data set [2] is Rattus norvegicus. Nature of the data set: Metabolic stability in po dosed rat assessed as (1R,2R)-5,5-dichloro-N-(1-cyanocyclopropyl)-2-(4-(4-(methylsulfonyl)phenyl)-1H-pyrazol-3-yl)cyclohexanecarboxamide level after 96 hrs. Format: ADME, organism-based. As to conditions: in vivo.
Data set [3] in a line: Oral bioavailability in rat at 10 mL/kg. The class given is ADME, organism-based. As to conditions: in vivo. In outline: (§2)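 Oral suspensions were given to overnight-fasted animals in the morning, at 10 mL/kg in rats, 5 mL/kg in dogs and 1 mL/kg in monkeys. Intravenous dosing was 1 mL/kg in all species. Plasma was sampled at intervals and analyzed by LC-MS after protein precipitation with 1.5 volumes acetonitrile and centrifugation.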

Data set [4] in a line: Metabolic stability in po dosed rat bile assessed as drug recovery after 96 hrs. Format: ADME, organism-based. As to conditions: read-out: Stability. In outline:
(§3)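 Radiolabeled compound was given orally to bile-cannulated rats. Radioactivity was recovered from bile, urine and feces over 96 h and expressed as percent of dosed radioactivity.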

The nature of data set [5]: Half life in rat at 10 mL/kg, po. The class given is ADME, organism-based. The note with it: in vivo. In outline: as §2
Data set [6] can be described thus: Selectivity for rabbit cathepsin K over human cathepsin F.
The nature of data set [7]: AUC in ovariectomized monkey model of osteoporosis at 1 mg/kg, po qd for 1 week. The class given is ADME, organism-based, Macaca mulatta. Details: dose 1 mg/kg, route oral. The note with it: female, rhesus monkey, in vivo. In a few lines: (§4)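 Adult ovariectomized rhesus monkeys dosed orally once daily at 1 mpk for 1 week, dosing volume 1 mL/kg, fasted overnight before morning dosing. Plasma drug levels were taken on the final day of dosing and analyzed by LC-MS after protein precipitation with 1.5 volumes acetonitrile and centrifugation.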

Data set [8] can be described thus: Inhibition of bone resorption in rabbit bone. The class given is functional, tissue-based, Oryctolagus cuniculus, Bone element.
Data set [9] in a line: Inhibition of bone resorption in rhesus monkey bone. Format: functional, tissue-based, Macaca mulatta, Bone element.
Data set [10] can be described thus: Clearance in rhesus monkey at 1 mL/kg, po. As to conditions: in vivo. The class given is ADME, organism-based, Macaca mulatta. In outline: as §2
Data set [11] can be described thus: Clearance in rat at 10 mL/kg, po. As to conditions: in vivo. The class given is ADME, organism-based. In a few lines:
as §2

The subject of data set [12] is Rhesus monkey. The experiment in a line: Inhibition of bone resorption in ovariectomized monkey model of osteoporosis assessed as reduction of urinary-N-telopeptide fragment level at 1 mg/kg, po qd for 1 week. The class given is functional, Macaca mulatta, Urine. Details: scale not given: the % may be the effect or the level left. In outline:
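Adult ovariectomized rhesus monkeys given drug or vehicle orally once daily at 1 mpk for 1 week. Bone resorption was followed by urinary N-telopeptide (NTx) normalized to creatinine (nM/mM), and the value is the mean reduction versus vehicle-treated animals.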

A short description of data set [13]: Selectivity for rabbit cathepsin K over human cathepsin H.
The nature of data set [14]: Selectivity for rabbit cathepsin K over human cathepsin V.
Data set [15] can be described thus: Bone resorption shift, ratio of IC50 for inhibition of bone resorption in rabbit bone to IC50 for rabbit cathepsin K. Format: functional, Oryctolagus cuniculus. In a few lines:
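Bone resorption shift is the rabbit bone resorption IC50 divided by the rabbit Cat K IC50.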

The nature of data set [16]: Half life in rhesus monkey at 1 mL/kg, po. The class given is ADME, organism-based, Macaca mulatta. As to conditions: in vivo. In a few lines: as §2
The nature of data set [17]: Cmax in ovariectomized monkey model of osteoporosis at 1 mg/kg, po qd for 1 week. The class given is ADME, organism-based, Macaca mulatta. The arrangement: dose 1 mg/kg, route oral. The note with it: female, rhesus monkey, in vivo. In a few lines:
as §4

A short description of data set [18]: Oral bioavailability in dog at 5 mL/kg. The class given is ADME, organism-based, Canis lupus familiaris. The note with it: in vivo. In outline:
as §2

Data set [19] can be described thus: Metabolic stability in po dosed rat assessed as drug recovery after 96 hrs. The class given is ADME, organism-based. The note with it: in vivo. In a few lines:
as §3

Data set [20] is described as follows: Inhibition of humanized rabbit cathepsin K Tyr61Asp and Val157Leu mutant. The arrangement: species or system Homo sapiens.
Data set [21] in a line: Clearance in dog at 5 mL/kg, po. Format: ADME, organism-based, Canis lupus familiaris. As to conditions: in vivo. In a few lines: as §2
Data set [22] has as its system Rattus norvegicus. The experiment in a line: Volume of distribution in rat at 10 mL/kg, po. Format: ADME, organism-based. The note with it: in vivo. In outline:
as §2

Data set [23] is described as follows: Drug level in ovariectomized monkey model of osteoporosis at 1 mg/kg, po qd for 1 week measured after 24 hrs of last dose. The class given is ADME, organism-based, Macaca mulatta. Details: dose 1 mg/kg, route oral. As to conditions: female, rhesus monkey, in vivo, read-out: Drug uptake. In a few lines: as §4
Another data set concerns Canis familiaris. Nature of the data set: Volume of distribution in dog at 5 mL/kg, po. The class given is ADME, organism-based, Canis lupus familiaris. As to conditions: in vivo. In outline:
as §2

Data set [24] is described as follows: Half life in dog at 5 mL/kg, po. Format: ADME, organism-based, Canis lupus familiaris. The note with it: in vivo. In a few lines: as §2
A short description of data set [25]: Selectivity for rabbit cathepsin K over human cathepsin C.
The nature of data set [26]: Oral bioavailability in rhesus monkey at 1 mL/kg. As to conditions: in vivo. Format: ADME, organism-based, Macaca mulatta. In outline: as §2
Data set [27] in a line: Metabolic stability in po dosed rat feces assessed as drug recovery after 96 hrs. As to conditions: faeces, read-out: Stability. The class given is ADME, organism-based. In a few lines:
as §3

In data set [28] the test system is Rhesus monkey. Nature of the data set: Volume of distribution in rhesus monkey at 1 mL/kg, po. Format: ADME, organism-based, Macaca mulatta. The note with it: in vivo. In outline:
as §2

The nature of data set [29]: Selectivity for rabbit cathepsin K over human cathepsin Z.
Data set [30] in a line: Selectivity for rabbit cathepsin K over human cathepsin S. In outline: as §1
For the next data set, the species on record is Homo sapiens. Nature of the data set: Inhibition of humanized rabbit cathepsin K Tyr61Asp and Val157Leu mutant in presence of 0.2 uM citrate buffer at 0.12 uM. In a few lines: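 Reversibility test: a 1:1 mixture of humanized rabbit Cat K and inhibitor (0.12 µM) was preincubated 15 min, then diluted 500-fold into substrate-containing buffer (0.2 µM citrate). Recovery of enzyme activity was followed over time against a control incubation, giving a recovery half-time.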

A short description of data set [31]: Metabolic stability in po dosed rat urine assessed as drug recovery after 96 hrs. The class given is ADME, organism-based. As to conditions: read-out: Stability. In a few lines: as §3
Another data set addresses T1, Cathepsin K (Oryctolagus cuniculus, UniProt P43236).
T1 sequence (P43236 whole entry): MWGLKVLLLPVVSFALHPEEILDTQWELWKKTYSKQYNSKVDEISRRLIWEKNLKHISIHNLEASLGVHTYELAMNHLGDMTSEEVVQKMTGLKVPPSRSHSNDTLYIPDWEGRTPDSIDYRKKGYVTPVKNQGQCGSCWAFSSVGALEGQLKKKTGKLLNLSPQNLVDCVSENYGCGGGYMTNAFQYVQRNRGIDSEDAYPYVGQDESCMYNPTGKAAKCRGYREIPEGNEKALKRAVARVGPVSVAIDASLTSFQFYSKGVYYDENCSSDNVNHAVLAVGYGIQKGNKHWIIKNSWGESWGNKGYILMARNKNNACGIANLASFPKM
Nature of the data set: Inhibition of rabbit cathepsin K.

Data set [32] deals with Rhesus monkey. The experiment in a line: Inhibition of bone resorption in ovariectomized monkey model of osteoporosis assessed as reduction of urinary-N-telopeptide fragment level at 1 mg/kg administered once daily. The arrangement: scale not given: the % may be the effect or the level left.
The nature of data set [33]: Tmax in ovariectomized monkey model of osteoporosis at 1 mg/kg, po qd for 1 week. The class given is ADME, organism-based, Macaca mulatta. The arrangement: dose 1 mg/kg, route oral. The note with it: female, rhesus monkey, in vivo. In a few lines:
as §4

Data set [34] is described as follows: Protein binding in rat plasma by ultracentrifugation. The class given is ADME, cell-free. The note with it: read-out: PPB (converted).
Data set [35] in a line: Protein binding in rabbit plasma by ultracentrifugation. Format: ADME, cell-free, Oryctolagus cuniculus. The note with it: read-out: PPB (converted).
Data set [36] is described as follows: Protein binding in human plasma by ultracentrifugation. Format: ADME, cell-free. The note with it: read-out: PPB (converted).

Regarding `CS(=O)(=O)c1ccc(-c2cn(CC(F)(F)F)nc2[C@@H]2CCC(Cl)(Cl)C[C@H]2C(=O)NC2(C#N)CC2)cc1`, the Selectivity ratio in data set [1] is greater than 16000; in data set [6] it was 110; in data set [13], greater than 140000; in data set [14], 1100; in [25], 6000; in data set [29], 1700. In addition, the Selectivity ratio in data set [30] stood at 4300. Besides, the values for the Activity with Rattus norvegicus [2], in the data set on Rhesus monkey [12] and with Rhesus monkey [32] were 0.1%, 72% and 76%, respectively. Moreover, the bioavailability in data set [3] came to 105%; in [18], 60%; in data set [26], 104%. Also, the dose excreted at 96 h in data set [4] amounted to 16%; in [19] it was 92%; in data set [27], 58%; in [31], 18%. Besides, the values for the half-life in [5], in [16] and in [24] were 4.4 h, 13 h and 34 h, respectively. Further, in data set [7], the AUC – broadly, the area under the concentration-time curve, a measure of exposure – at 168 h stood at 4.2 µM·h. The IC50 (commonly the point on the concentration scale where inhibition reaches its midpoint) is 50 nM in data set [8], 2 nM in data set [9], 0.62 nM in data set [20] and 6.1 nM at Cathepsin K. The CL/F (in general, the apparent clearance, not corrected for the fraction that reaches the circulation) amounted to 5 mL/min/kg in data set [10], 7.8 mL/min/kg in [11] and 1.4 mL/min/kg in [21]. Also, in data set [15], the “Ratio IC50” value is given as 8. The Cmax (in general, the highest concentration seen after dosing) in data set [17] turned out to be 400 nM. The Vdss in the data set with Rattus norvegicus [22] stood at 2.8 L/kg; in the data set with Canis familiaris, 2.1 L/kg; in the data set with Rhesus monkey [28], 3.4 L/kg. In addition, the concentration at 24 h in [23] was 80 nM. The inhibition (commonly the percentage by which the read-out fell short of the control) in the data set filed under Homo sapiens is greater than 99%. In addition, in [33], the Tmax (commonly the time at which the peak concentration occurs) was 4 h.
As to `Cn1cc(-c2ccc(S(C)(=O)=O)cc2)c([C@@H]2CCC(F)(F)C[C@H]2C(=O)NC2(C#N)CC2)n1`, the Selectivity ratio in data set [1] came to 4400; in data set [30], 1200. Besides, the IC50 was found to be 35 nM in [8], 0.81 nM in data set [20] and 4.5 nM at Cathepsin K. Moreover, in data set [15], the “Ratio IC50” value is on record as 8.
In the case of `CSc1ccc(-c2ccccc2[C@@H]2CCC(F)(F)C[C@H]2C(=O)NCC#N)cc1`, the Selectivity ratio in [1] was greater than 36000; in data set [30], 940. Further, the fraction unbound in data set [34], in [35] and in data set [36] was 0.15 each time. Further, the IC50 in data set [8] worked out at 16 nM; in [20] it was 0.28 nM. Also, in data set [15], the “Ratio IC50” value is 53.
Consider `CSc1ccc(-c2cn(C)nc2[C@@H]2CCC(F)(F)C[C@H]2C(=O)NCC#N)cc1` (racemic), for which the Selectivity ratio amounted to 9500 in data set [1] and 490 in data set [30]. Besides, the values for the IC50 (in data set [8]; in data set [20]; against Cathepsin K) were 41 nM, 0.37 nM and 0.41 nM, respectively. Also, the “Ratio IC50” value in [15] was found to be 100.
`CS(=O)(=O)c1ccc(-c2c[nH]nc2[C@@H]2CCC(F)(F)C[C@H]2C(=O)NC2(C#N)CC2)cc1`: the Selectivity ratio in [1] worked out at 2900; in [30] it was 2300. The figures for the IC50 (in data set [8]; in data set [20]; against Cathepsin K) were 120 nM, 1.8 nM and 18.6 nM, respectively. The “Ratio IC50” value in data set [15] turned out to be 7.
In the case of `CS(=O)(=O)c1ccc(-c2cn(CC(F)(F)F)nc2[C@@H]2CCC(F)(F)C[C@H]2C(=O)NC2(C#N)CC2)cc1`, the Selectivity ratio in [1] is greater than 14000; in data set [6], 110; in data set [13] it was greater than 140000; in data set [14], 1100; in [25], 6000; in data set [29] it was 1700. For the same compound, in [30], the Selectivity ratio amounted to 7100. In addition, the bioavailability in data set [3] is 25%; in data set [18], 31%. Also, the results for the half-life in data set [5] and in [24] were 4.4 h and 7.8 h, respectively. The IC50 came to 51 nM in data set [8], 0.69 nM in data set [20] and 9.3 nM against Cathepsin K. Moreover, the CL/F in data set [11] was 14 mL/min/kg; in data set [21], 1.8 mL/min/kg. Further, in data set [15], the “Ratio IC50” value was found to be 6. Also, the Vdss in the data set with Rattus norvegicus [22] was 3.2 L/kg; with Canis familiaris it was 1.2 L/kg.
